Source: article PMC10012268 (ACS Infectious Diseases, 2023)
pEC50: −log10 of the molar value. Values joined by “and” are separate entries in the source; they are usually repeats but may differ in a detail not shown here. Equal entries are not always repeated.

Assays:
Pf Dd2 parental line = experiment: 3H-hypoxanthine 72 h assay, Dd2 parental line; type: cell-based; conditions: Plasmodium falciparum, DD2, read-out: Pf Dd2 EC50, Dd2 parental line, 3H-hypoxanthine 72 h; average of two experiments
[1] = test system: Pf SB1-A6 strain with a CNV (∼2-fold) and a C276F mutation in DHODH; experiment: SB1-A6 asexual-stage assay; type: cell-based; conditions: Plasmodium falciparum, 72 h, read-out: SB1-A6 EC50
How it was run: (§1)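 Parasites were sorbitol-synchronised one cycle before setup. Ring stages at 0.5% parasitemia and 2% hematocrit were plated onto twofold compound dilutions and incubated at 37 °C for 72 h. Cells were fixed in 0.25% glutaraldehyde (RT, 30 min), stained with 2.5× SYBR Green (37 °C, 30 min) and counted by flow cytometry. EC50 is the average of three independent experiments.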

[2] = test system: Pf Dd2 expressing ScDHODH; experiment: ScDHODH asexual-stage assay; type: cell-based; conditions: Plasmodium falciparum, DD2, 72 h, read-out: Dd2 ScDHODH EC50
How it was run: as §1

[3] = test system: P. falciparum 3D7 parasites; experiment: P. falciparum 3D7 asexual-stage parasite LDH viability assay; type: cell-based, Plasmodium falciparum; conditions: for pEC50: Plasmodium falciparum, 3D7, 72 h, read-out: Control compound activity against 3D7 parasites, EC50, 3D7, LDH assay, 72 h, value (SD)
[4] = test system: P. berghei ANKA parasites expressing GFP; experiment: Peter's 4 day P. berghei mouse model; type: in vivo; conditions: for % parasitemia: average for four mice on day 4; for % reduction in parasitemia: versus the vehicle control, four mice, day 4
How it was run: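 Swiss mice (four per group) were infected IV with 1 × 10^7 P. berghei ANKA GFPcon-infected erythrocytes from donor mice. Dosing was oral once daily for 4 days, starting 2 h post-infection: test compound at 20 mg/kg in 20% DMSO/60% propylene glycol/20% water, or chloroquine at 10 mg/kg in water. Day-4 parasitemia was measured as GFP+ cells per 100,000 events and by Giemsa smears, with reduction calculated against vehicle.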

[5] = Liver microsome stability, mouse; type: in vitro ADME; conditions: pooled mouse liver microsomes
How it was run: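 Test compound (1 μM, phosphate buffer) was incubated with pooled mouse liver microsomes (0.5 mg/mL) at 37 °C, with and without an NADPH regeneration system, sampling at 0, 5, 20, 30, 45 and 60 min. Run in duplicate.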

[6] = Hepatocyte stability, rat; type: in vitro ADME; conditions: pooled rat hepatocytes
How it was run: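 Test compound (1 μM) in Krebs–Henseleit buffer was incubated with pooled rat hepatocytes (1 × 10^6 cells/mL) at 37 °C, 5% CO2, with samples from 0 to 90 min. Reactions were quenched with ice-cold acetonitrile and centrifuged, and supernatants were analysed by LC–MS/MS. Half-life and CLint were derived from parent remaining. Run in duplicate.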

LogD at pH 7.4 = type: physicochemical; conditions: 1-octanol/phosphate-buffered saline (1:1, v/v)
[7] = test system: Pf Dd2 strain with an I22L mutation in the Qi site cyt b; experiment: 3H-hypoxanthine 72 h assay, Dd2 cyt b; type: cell-based, Plasmodium falciparum
How it was run: (§2)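 Asexual blood-stage parasites in hypoxanthine-free RPMI 1640 with HEPES, NaHCO3, neomycin (100 μg/mL) and Albumax II (5 g/L). Infected blood (0.3% parasitemia, 2.5% hematocrit) was exposed to a 10-point serial dilution at 37 °C under 93% N2/4% CO2/3% O2. After 48 h, [3H]-hypoxanthine (0.5 μCi/well) was added for 24 h more. Scintillation cpm were normalised to untreated controls, and logit regression gave values as means of two experiments.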

K1 = experiment: 3H-hypoxanthine 72 h assay, K1; type: cell-based; conditions: Plasmodium falciparum, K1, read-out: Pf multidrug-resistant strain EC50 K1
NF54 = experiment: 3H-hypoxanthine 72 h assay, NF54; type: cell-based; conditions: Plasmodium falciparum, NF54, read-out: Pf multidrug-resistant strain EC50 NF54
RF12 = experiment: 3H-hypoxanthine 72 h assay, RF12; type: cell-based; conditions: Plasmodium falciparum, read-out: Pf multidrug-resistant strain EC50 RF12
7G8 = experiment: 3H-hypoxanthine 72 h assay, 7G8; type: cell-based; conditions: Plasmodium falciparum, 7G8, read-out: Pf multidrug-resistant strain EC50 7G8
[8] = test system: mitochondrial electron transport chain of P. falciparum 3D7 asexual parasites; experiment: ETC biosensor / oxygen consumption rate; type: cell-based, Plasmodium falciparum; conditions: for effect on malate-dependent oxygen consumption rate (OCR): compounds at 5 μM, malate as the energy source
How it was run: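 Magnet-purified trophozoite-infected RBCs were saponin-released (0.05%, 37 °C, 3 min) and washed. Parasites were suspended in MAS buffer with 25 mM malate and 0.002% digitonin and seeded at 5 × 10^6 per Cell-Tak-coated well (800g, 10 min). Seahorse XFe96 OCR was read at baseline, after test compound (5 μM final), after TMPD (0.2 mM) with ascorbate (2 mM), then after NaN3 (10 mM). Each cycle was 20 s mix, 1 min wait, 2.5 min measure.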

[9] = test system: P. falciparum NF54 female gametes; experiment: Dual gamete formation assay; type: cell-based; conditions: Plasmodium falciparum, NF54, read-out: female gamete EC50
How it was run: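 Stage V NF54 gametocyte cultures with >0.2% exflagellation were diluted to 12.5 million cells/mL in gametocyte medium containing 10% human serum and no Albumax. They were dispensed warm (625,000 cells/well) onto the test compound. After ookinete medium was added, plates went to 4 °C for 4 min and then 28 °C for 5 min, followed by 24 h at 28 °C in the dark. Female gametes (Pfs25) were scored from one fluorescence image per well.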

P. berghei EEFs = experiment: Exoerythrocytic stage assay; type: cell-based; conditions: Plasmodium berghei, 48 h, read-out: Pb liver stage EEFs EC50 (SD)
HepG2 = HepG2 host cell viability in the liver stage panel; type: cell-based; conditions: Homo sapiens, HepG2, 48 h, read-out: HepG2 EC50 (liver stage)
[10] = Plasma bioanalysis in the P. berghei mouse model; type: in vivo; conditions: 20 mg/kg oral
How it was run: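 Blood was sampled from P. berghei-infected mice at 2, 6 and 22 h after the first oral 20 mg/kg dose. Plasma compound concentrations were quantified by LCMS.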

[11] = test system: drug-resistant P. falciparum strains; experiment: Profiling against a selection of multidrug-resistant parasites; type: cell-based, Plasmodium falciparum
How it was run: as §2

[12] = Kinetic aqueous solubility; type: physicochemical; conditions: kinetic in PBS
How it was run: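 Miniaturised shake flask: test compound (200 μM) in PBS pH 7.4 was shaken at 600 rpm, 25 °C for 2 h, filtered, and the filtrate half-diluted in acetonitrile. Run in duplicate.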

[13] = 3D7 parasite EC50 compared to 17

## O=C1C(O)=C([C@H]2CC[C@H](c3ccc(Cl)cc3)CC2)C(=O)c2ccccc21 [ATQ, atovaquone, reference compound]
Pf Dd2 parental line
  pEC50: 9.00
[1]
  pEC50: < 5.00
[2]
  pEC50: < 5.00

## CCN(CC)CCCC(C)Nc1ccnc2cc(Cl)ccc12 (stereo not drawn) [CQ, chloroquine, reference compound]
[3]
  pEC50: 7.46
[4]; 10 mg/kg
  % parasitemia: 0.02%
  % reduction in parasitemia: 99.8%

## CCn1cc(-c2nc(C)no2)c(=O)c2cc(F)c(N3CCC(C)CC3)cc21 [Compound 17, 1-Ethyl-6-fluoro-3-(3-methyl-1,2,4-oxadiazol-5-yl)-7-(4-methyl-1-piperidyl)quinolin-4-one]
[3]
  in vitro EC99: 0.030 µM
[5]
  microsomal CLint at 1 μM: 16.2 µL/min/mg
[6]
  hepatocyte CLint at 1 μM: 53.8 µL/min/1e6 cells
LogD at pH 7.4
  logD at 2 h: 2.6
Pf Dd2 parental line
  pEC50: 8.00
[7]
  difference in sensitivity between the ELQ-300 resistant Dd2 strain and the Dd2 parental strain: no difference in sensitivity
[1]
  pEC50: 5.74
[2]
  pEC50: 5.77
K1
  pEC50: 8.05
NF54
  pEC50: 7.92
RF12
  pEC50: 8.22
7G8
  pEC50: 8.05
[8]; after compound (5 μM), TMPD (cytochrome c electron donor) added
  OCR upon addition of TMPD: rescued
[8]
  effect on malate-dependent oxygen consumption rate (OCR): significantly reduce the OCR
[9]
  pEC50: < 4.60
P. berghei EEFs
  pEC50: > 9.00
HepG2
  pEC50: < 4.30
[4]; 20 mg/kg p.o. q.d. days 0-3
  % parasitemia: 8.1%
  % reduction in parasitemia: 56% and 56.2%
[10]
  absorption: moderate absorption
[10]; after dose 1
  time for which total plasma concentration exceeds the in vitro EC99: approximately 12 h
[11]
  potency against each drug-resistant strain compared to the Dd2 and NF54 wild-type parasites: equipotent

## CCn1cc(C(N)=O)c(=O)c2cc(F)c(N3CCC(C)CC3)cc21 [Compound 22, 1-Ethyl-6-fluoro-7-(4-methyl-1-piperidyl)-4-oxo-quinoline-3-carboxamide]
[3]; [13]
  fold less active/potent than 17: approximately 20 fold
[7]
  difference in sensitivity between the ELQ-300 resistant Dd2 strain and the Dd2 parental strain: no difference in sensitivity
P. berghei EEFs
  pEC50: 7.62
HepG2
  pEC50: < 4.30

## CCNC(=O)c1cn(CC)c2cc(N3CCC(C)CC3)c(F)cc2c1=O [Compound 23, N,1-Diethyl-6-fluoro-7-(4-methyl-1-piperidyl)-4-oxo-quinoline-3-carboxamide]
[3]; [13]
  fold less active/potent than 17: approximately 20 fold

## CCn1cc(-c2nc(C)no2)c(=O)c2cc(F)c(N3CCN(C(C)=O)CC3)cc21 [Compound 33, 7-(4-Acetylpiperazin-1-yl)-1-ethyl-6-fluoro-3-(3-methyl-1,2,4-oxadiazol-5-yl)quinolin-4-one]
[8]
  effect on malate-dependent oxygen consumption rate (OCR): does not affect the OCR

## CCn1cc(-c2nc(C)no2)c(=O)c2cc(F)c(N3CCCC(C)C3)cc21 (stereo not drawn) [Compound 34, 1-Ethyl-6-fluoro-3-(3-methyl-1,2,4-oxadiazol-5-yl)-7-(3-methyl-1-piperidyl)quinolin-4-one]
[3]; [13]
  fold less active/potent than 17: 5 fold

## CCCC1CCN(c2cc3c(cc2F)c(=O)c(-c2nc(C)no2)cn3CC)CC1 [Compound 38, 1-Ethyl-6-fluoro-3-(3-methyl-1,2,4-oxadiazol-5-yl)-7-(4-propyl-1-piperidyl)quinolin-4-one]
[3]; [13]
  fold more potent than 17: 2 fold

## CCn1cc(-c2nc(C)no2)c(=O)c2cc(F)c(N3CCC(C(C)C)CC3)cc21 [Compound 39, 1-Ethyl-6-fluoro-7-(4-isopropyl-1-piperidyl)-3-(3-methyl-1,2,4-oxadiazol-5-yl)quinolin-4-one]
[3]; [13]
  fold less active/potent than 17: 2 fold

## CCn1cc(-c2nc(C)no2)c(=O)c2cc(F)c(N3CCC(c4ccccc4)CC3)cc21 [Compound 40, 1-Ethyl-6-fluoro-3-(3-methyl-1,2,4-oxadiazol-5-yl)-7-(4-phenyl-1-piperidyl)quinolin-4-one]
[3]; [13]
  fold less active/potent than 17: 2 fold

## CCn1cc(-c2nc(C)no2)c(=O)c2cc(F)c(N3CCC(CN4CCOCC4)CC3)cc21 [Compound 42, 1-Ethyl-6-fluoro-3-(3-methyl-1,2,4-oxadiazol-5-yl)-7-[4-(morpholinomethyl)-1-piperidyl]quinolin-4-one]
[3]; 3D7 parasite EC50 compared to 41
  fold less active than the benzyl analog 41: 30 fold

## CCOC(=O)c1cn(CC)c2cc(N3CCC(Cc4ccccc4)CC3)c(F)cc2c1=O [Compound 43, Ethyl 7-(4-Benzyl-1-piperidyl)-1-ethyl-6-fluoro-4-oxo-quinoline-3-carboxylate]
[6]
  hepatocyte CLint at 1 μM: > 92.4 µL/min/1e6 cells
[12]
  aqueous solubility pH 7.4: 10.4 μM
LogD at pH 7.4
  logD at 2 h: 4.6
Pf Dd2 parental line
  pEC50: 7.82
[7]
  difference in sensitivity between the ELQ-300 resistant Dd2 strain and the Dd2 parental strain: no difference in sensitivity
K1
  pEC50: 7.85
NF54
  pEC50: 7.77
RF12
  pEC50: 8.30
7G8
  pEC50: 7.92
[11]
  potency against each drug-resistant strain compared to the Dd2 and NF54 wild-type parasites: equipotent

## O=C(NCCN1CCCC1)c1cc(-c2ccc(CN3CCOCC3)cc2)nc2ccc(F)cc12 [DDD107498]
Pf Dd2 parental line
  pEC50: 9.40

## Cc1cc(Nc2ccc(S(F)(F)(F)(F)F)cc2)n2nc(C(C)(F)F)nc2n1 [DSM265, reference compound]
Pf Dd2 parental line
  pEC50: 7.62
[1]
  pEC50: < 5.00
[2]
  pEC50: < 5.00
[8]
  effect on malate-dependent oxygen consumption rate (OCR): had no effect

## CC1(C)c2nc(-c3ccc(F)cc3)c(Nc3ccc(F)cc3)n2CCN1C(=O)CN [KAF156]
Pf Dd2 parental line
  pEC50: 8.10

## CS(=O)(=O)c1ccc(-c2cnc(N)c(-c3ccc(C(F)(F)F)nc3)c2)cc1 [MMV048]
Pf Dd2 parental line
  pEC50: 7.80

## C[C@H]1[C@H](OC(=O)CCC(=O)O)O[C@@H]2O[C@@]3(C)CC[C@H]4[C@H](C)CC[C@@H]1[C@@]24OO3 [artesunate, reference compound]
[3]
  pEC50: 8.10
